Experiment [1] can be described thus: inhibitors of TNFa-induced NFkB p65 translocation, primary screen, imaging, HUVEC, MLSMR starter and 10KST1 sets (AID 438;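 active = inhibition above 20% together with a positive visual image hit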;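 note: compound added about 3h40 before a 20 min TNFalpha stimulation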;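 for inhibition: signal is the nuclear over cytoplasmic p65 intensity ratio per well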). The conditions noted are these: HUVEC TNFa-induced p65 nuclear translocation; cell count: measured here: nuclei count (cytotoxicity indicator), at 2.08 µM; inhibition: at 2 µM, stronger effect = higher value, 0% TNFa-plus-vehicle, 100% no-TNFa wells.

Experiment [2] can be described thus: reduction of polyQ htt aggregates in cells – imaging, exon1htt(103Q)mCFP cells, high-content imaging, primary screen (AID 483).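 For nuclei count: percent of the per-plate median nuclei count of sample wells.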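 Note: compound exposure lasted 3 days before fixation.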 The conditions noted are these: exon1htt(103Q)mCFP cell line, aggregate imaging, at 2 µM; inhibition of aggregation: stronger effect = higher value; nuclei count: measured here: cell count, toxicity.
Experiment [3] can be described thus: endothelial E-selectin expression blockers – imaging, HUVEC, immunofluorescence, MLSMR starter and 10KST1 sets, primary screen (AID 487;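 active = visually confirmed hit in the image check and inhibition above 20%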;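 for inhibition: signal is fraction of cell area covered by stained E-selectin grains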;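 for nuclei count: 100% = median nuclei count of all wells on the same plate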). The conditions noted are these: HUVEC TNFalpha-induced E-selectin immunofluorescence imaging, at 2 µM; inhibition: stronger effect = higher value; nuclei count: measured here: cell number, toxicity.
Experiment [4] deals with Voltage-gated potassium channel subunit beta-2 (Rattus norvegicus) (UniProt P62483). As to the kind of experiment: inhibitors of rat Kvbeta2 reductase activity – biochemical, NADPH fluorescence, primary screen (AID 622;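 active = fluorescence slope higher than the sample average by over 3 SD, cut at about -0.22 in these data, passing the limit was not always enough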;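 note: slope of raw intensity against log time taken from 70 to 1610 s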). The conditions noted are these: recombinant KvBeta, 4-cyanobenzaldehyde reduction, at 10 µM, stronger effect = higher value.
Voltage-gated potassium channel subunit beta-2 (Rattus norvegicus), sequence (P62483 whole entry, looked up): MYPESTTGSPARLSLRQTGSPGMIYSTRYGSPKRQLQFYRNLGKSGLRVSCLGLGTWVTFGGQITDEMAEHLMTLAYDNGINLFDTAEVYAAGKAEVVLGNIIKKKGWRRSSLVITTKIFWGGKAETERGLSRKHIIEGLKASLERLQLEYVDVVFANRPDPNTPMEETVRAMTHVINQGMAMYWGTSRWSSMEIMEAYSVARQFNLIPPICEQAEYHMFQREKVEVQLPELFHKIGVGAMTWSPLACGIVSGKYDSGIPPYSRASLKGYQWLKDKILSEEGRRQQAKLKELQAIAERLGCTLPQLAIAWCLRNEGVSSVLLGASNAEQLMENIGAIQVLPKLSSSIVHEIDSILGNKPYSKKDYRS
Experiment [5] has the same target. As to the kind of experiment: enhancers of rat Kvbeta2 NADPH turnover – biochemical, NADPH fluorescence, primary screen (AID 623;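 active = NADPH fluorescence slope more negative than the mean of all samples by about 3 SD, 99.7% confidence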;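 note: fluorescence intensity change per second fitted from 20 to 320 s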). The conditions noted are these: Recombinant KvBeta, NADPH fluorescence decrease slope, 10 min; at 10 µM; stronger effect = lower value.
Experiment [6] deals with Muscarinic acetylcholine receptor M4 (Homo sapiens) (UniProt P08173). As to the kind of experiment: M4-linked GIRK flux change, two-sided – cell-based, HEK293 M4/GIRK, thallium flux, BTC-AM, M4 allosteric agonist project, primary screen (AID 625;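 active = fluorescence slope after compound addition differing from the mean of all tested samples at 99.7% confidence, mostly higher but some lower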;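 note: thallium influx through GIRK channels coupled to M4 in HEK293 cells with BTC-AM dye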). The conditions noted are these: at 10 µM, actives lie on both sides. A digest of the protocol:
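System: HEK293 cells with M4 receptor and GIRK channels | Incubation: Cells overnight at 37 °C, BTC-AM loading 1 h, reads 2 min total | Technique: Kinetic BTC-AM fluorescence sampled at 1 Hz, 10 s pre-addition baseline | Measure: Post-addition slope, 15–24 s, of baseline-normalized fluorescence | Control set: Carbachol positive, DMSO negative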

Experiment [7] can be described thus: blockers of RIG-like receptor reporter activation – cell-based, Sendai virus stimulus, luciferase, 10K MLSCN set, TLR/RLR signaling modifier project, primary screen (AID 602276;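 active = inhibition at or above 50% at 10 µM; inactive = inhibition below 50%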;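 note: firefly luciferase from ISG56 promoter only with Renilla not read in this screen; 0% = Sendai virus plus DMSO and 100% = medium plus DMSO without virus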). The conditions noted are these: HEK293 RL24 IRF3 luciferase reporter, at 10 µM, stronger effect = higher value. A general note: In a reporter assay the amount or activity of a reporter protein is the signal.

The nature of experiment [8]: TLR3 IRF3 reporter activation blockers – cell-based, poly I:C stimulus, luciferase, 10K MLSCN set, primary screen (AID 602277;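 active = inhibition of the reporter signal at or above 50%; inactive = inhibition below 50%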). The conditions noted are these: HEK293-TLR3 RL24 IRF3 luciferase reporter, at 10 µM, stronger effect = higher value.

Calls of active or inactive are those of the source.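 Rule for the calls, unless noted: active = visual image review flags a hit and inhibition of aggregation exceeds 20%; inconclusive = visual hit but inhibition at or below 20%; inactive = no hit on visual image review.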

Muscarinic acetylcholine receptor M4 (Homo sapiens), sequence (P08173 whole entry, looked up): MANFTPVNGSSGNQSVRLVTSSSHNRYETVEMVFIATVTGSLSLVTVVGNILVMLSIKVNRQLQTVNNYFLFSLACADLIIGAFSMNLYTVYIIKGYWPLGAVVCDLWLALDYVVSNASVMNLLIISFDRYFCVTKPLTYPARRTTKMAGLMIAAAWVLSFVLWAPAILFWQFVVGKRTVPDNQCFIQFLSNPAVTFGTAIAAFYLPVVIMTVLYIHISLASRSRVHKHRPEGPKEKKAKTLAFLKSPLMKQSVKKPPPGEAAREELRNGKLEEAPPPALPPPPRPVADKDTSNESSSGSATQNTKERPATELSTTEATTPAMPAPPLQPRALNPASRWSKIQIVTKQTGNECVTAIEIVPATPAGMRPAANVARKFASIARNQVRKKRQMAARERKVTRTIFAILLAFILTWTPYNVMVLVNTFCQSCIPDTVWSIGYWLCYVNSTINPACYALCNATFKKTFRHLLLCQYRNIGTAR

For orientation: inhibition means the drop in the measured response relative to a control, in per cent. Turning to `COc1ccccc1OC(=O)c1ccc2nsnc2c1`, in experiment [1], the cell count is 623. Moreover, the inhibition in experiment [1] was -11.4% (inactive); in experiment [3], -75.4% (inactive); in experiment [7], 9.79% (inactive); in experiment [8] it was 99.7% (active). The inhibition of aggregation in experiment [2] was 25% (inactive). Also, the nuclei count came to 87.8% in experiment [2] and 103% in experiment [3]. Further, the fluorescence slope in experiment [4] was -0.585 (inactive); in experiment [6] it was 0.00471 (inactive). In addition, in experiment [5], the NADPH fluorescence slope is -5.9e-05 (inactive).
Take `CCC1(CC)C(=O)C(C)(C)C(=O)OC1c1cccs1` (centres undefined): in experiment [1], the cell count is 750. Moreover, the inhibition is -8.8% (inactive) in experiment [1], -18.3% (inactive) in experiment [3], 21.5% (inactive) in experiment [7] and 19.6% (inactive) in experiment [8]. In experiment [2], the inhibition of aggregation is 10.4% (inactive). For the same compound, the nuclei count in experiment [2] is 91.1%; in experiment [3], 110%. Moreover, the results for the fluorescence slope in experiment [4] and in experiment [6] were -0.454 (inactive) and 0.00495 (inactive), respectively. The NADPH fluorescence slope in experiment [5] is -4.2e-05 (inactive).
For the compound `COc1ccc(-c2cc3nc(C)c(CCC(=O)NCc4ccco4)c(C)n3n2)c(OC)c1`, the cell count in experiment [1] amounted to 393. Moreover, the inhibition is 4.9% (inactive) in experiment [1], -25% (inactive) in experiment [3], 12.2% (inactive) in experiment [7] and 11.7% (inactive) in experiment [8]. For the same compound, the inhibition of aggregation in experiment [2] is -18.2% (inactive). The nuclei count came to 105% in experiment [2] and 83.7% in experiment [3]. Moreover, the results for the fluorescence slope in experiment [4] and in experiment [6] were -0.443 (inactive) and 0.00532 (inactive), respectively. For the same compound, in experiment [5], the NADPH fluorescence slope was -0.00019 (inactive).
On to `Cn1c(=O)c2c(nc(SCc3nn[nH]n3)n2Cc2ccccc2F)n(C)c1=O`, for which the cell count in experiment [1] came to 481. Moreover, the inhibition in experiment [1] is -9.5% (inactive); in experiment [3] it was -5.3% (inactive); in experiment [7], 15% (inactive); in experiment [8], 17.9% (inactive). Further, the inhibition of aggregation in experiment [2] is 13.9% (inactive). The nuclei count in experiment [2] came to 81.9%; in experiment [3], 96.9%. For the same compound, the fluorescence slope was -0.535 (inactive) in experiment [4] and 0.00622 (inactive) in experiment [6]. Moreover, in experiment [5], the NADPH fluorescence slope is 4.4e-06 (inactive).
For `CCC(NS(=O)(=O)c1ccc(C)cc1)C(=O)N1CCC2(O)CCCCC2C1` (centres undefined), the cell count in experiment [1] was determined as 379. Further, the inhibition is -3.1% (inactive) in experiment [1], -121% (inactive) in experiment [3], 0.0772% (inactive) in experiment [7] and 14.3% (inactive) in experiment [8]. In experiment [2], the inhibition of aggregation was -10.7% (inactive). The nuclei count turned out to be 106% in experiment [2] and 215% in experiment [3]. For the same compound, the fluorescence slope is -0.429 (inactive) in experiment [4] and 0.00572 (inactive) in experiment [6]. The NADPH fluorescence slope in experiment [5] is 0.000113 (inactive).
In the case of `Cc1cnn(C(=S)NCc2ccco2)c1`, in experiment [1], the cell count came out at 465. Also, the inhibition in experiment [1] was -13.6% (inactive); in experiment [3], -15.2% (inactive); in experiment [7], 6.4% (inactive); in experiment [8], 1.55% (inactive). Besides, in experiment [2], the inhibition of aggregation was 17.2% (inactive). In addition, the results for the nuclei count in experiment [2] and in experiment [3] were 94.5% and 99.9%, respectively. The fluorescence slope was -0.49 (inactive) in experiment [4] and 0.0043 (inactive) in experiment [6]. In addition, the NADPH fluorescence slope in experiment [5] was -3.2e-05 (inactive).
Regarding `CN1CCN(C(=O)c2ccccc2N(Cc2ccccc2)S(C)(=O)=O)CC1`, in experiment [1], the cell count is 359. Also, the inhibition in experiment [1] is 4% (inactive); in experiment [3] it was -6% (inactive); in experiment [7] it was -0.336% (inactive); in experiment [8] it was 4.8% (inactive). Moreover, the inhibition of aggregation in experiment [2] was 2.7% (inactive). Further, the nuclei count in experiment [2] worked out at 111%; in experiment [3] it was 110%. In addition, the fluorescence slope in experiment [4] is -0.596 (inactive); in experiment [6] it was 0.00748 (inactive). Moreover, the NADPH fluorescence slope in experiment [5] is -6.8e-05 (inactive).
With `CCOCCCNC(=O)C1CCN(C(=O)Nc2ccc(Cl)cc2)CC1`, the cell count in experiment [1] turned out to be 437. In addition, the inhibition is -5% (inactive) in experiment [1], -40.5% (inactive) in experiment [3], 10.2% (inactive) in experiment [7] and 21.5% (inactive) in experiment [8]. The inhibition of aggregation in experiment [2] was -2.7% (inactive). Moreover, the figures for the nuclei count in experiment [2] and in experiment [3] were 106% and 90.7%, respectively. For the same compound, the fluorescence slope in experiment [4] was -0.324 (inactive); in experiment [6] it was 0.00707 (inactive). Moreover, the NADPH fluorescence slope in experiment [5] was -6.3e-05 (inactive).
Turning to `CCOc1ccc(C(=O)N2CCC(C(=O)c3ccc4c(c3)OCCO4)CC2)cc1`, the cell count in experiment [1] was 511. Also, the inhibition was -4.3% (inactive) in experiment [1], -99.7% (inactive) in experiment [3], 10.8% (inactive) in experiment [7] and 2.96% (inactive) in experiment [8]. The inhibition of aggregation in experiment [2] was 6% (inactive). The nuclei count turned out to be 91.2% in experiment [2] and 116% in experiment [3]. Moreover, the fluorescence slope was -0.511 (inactive) in experiment [4] and 0.00391 (inactive) in experiment [6]. In experiment [5], the NADPH fluorescence slope is -0.000103 (inactive).
`CCOC(=O)N1CCN(C(=O)Nc2ccc3oc(C)nc3c2)CC1`: in experiment [1], the cell count was determined as 254. For the same compound, the inhibition is 4.2% (inactive) in experiment [1], -238% (inactive) in experiment [3], 5.52% (inactive) in experiment [7] and -2.82% (inactive) in experiment [8]. In experiment [2], the inhibition of aggregation is 20.5% (inactive). Further, the values for the nuclei count in experiment [2] and in experiment [3] were 84.8% and 116%, respectively. The results for the fluorescence slope in experiment [4] and in experiment [6] were -0.463 (inactive) and 0.00473 (inactive), respectively. The NADPH fluorescence slope in experiment [5] is 1.5e-05 (inactive).
For the compound `Cc1cc2c(c(=O)n1CCN(C)C)C(c1ccncc1)C(C#N)=C(N)O2` (centres undefined), the cell count in experiment [1] came to 552. In addition, the inhibition in experiment [1] was 7.7% (inactive); in experiment [3], -74% (inactive); in experiment [7], 5.86% (inactive); in experiment [8] it was 8.13% (inactive). Moreover, the inhibition of aggregation in experiment [2] was 5% (inactive). Also, the nuclei count in experiment [2] is 102%; in experiment [3], 155%. The fluorescence slope was -0.484 (inactive) in experiment [4] and 0.00498 (inactive) in experiment [6]. For the same compound, the NADPH fluorescence slope in experiment [5] is -1.3e-05 (inactive).
`COc1cccc(OC)c1C(=O)Nc1cccc(C(C)=O)c1`: the cell count in experiment [1] worked out at 734. The inhibition in experiment [1] is -11.6% (inactive); in experiment [3], 15.5% (inactive); in experiment [7] it was 12.1% (inactive); in experiment [8], 27.4% (inactive). Also, in experiment [2], the inhibition of aggregation is 19.3% (inactive). Further, the figures for the nuclei count in experiment [2] and in experiment [3] were 95.5% and 104%, respectively. Moreover, the fluorescence slope was -0.53 (inactive) in experiment [4] and 0.00451 (inactive) in experiment [6]. In addition, the NADPH fluorescence slope in experiment [5] was -1.1e-05 (inactive).
On to `O=C(NC1CCCC1)c1cc(-c2cccs2)on1`, for which the cell count in experiment [1] is 443. Besides, the inhibition is -5.1% (inactive) in experiment [1], 16.1% (inactive) in experiment [3], -40.4% (inactive) in experiment [7] and -146% (inactive) in experiment [8]. The inhibition of aggregation in experiment [2] is -2.2% (inactive). The nuclei count is 99.3% in experiment [2] and 105% in experiment [3]. The fluorescence slope in experiment [4] was -0.441 (inactive); in experiment [6], 0.00483 (inactive). The NADPH fluorescence slope in experiment [5] was -2.8e-06 (inactive).
For `CCOC(=O)Cc1nn2c(=O)cc(C)nc2s1`, the cell count in experiment [1] came to 728. Also, the inhibition in experiment [1] is -22.9% (inactive); in experiment [3] it was 2.2% (inactive); in experiment [7], 2.1% (inactive); in experiment [8], 11.1% (inactive). Also, in experiment [2], the inhibition of aggregation was 6.2% (inactive). The nuclei count in experiment [2] worked out at 118%; in experiment [3], 94.9%. The fluorescence slope in experiment [4] was -0.474 (inactive); in experiment [6] it was 0.00652 (inactive). Further, the NADPH fluorescence slope in experiment [5] was 0.000188 (inactive).

Values taken from PubChem BioAssay.
